Test results from ChEMBL document CHEMBL1128448, “Synthesis and antifungal activity of new azole derivatives containing an N-acylmorpholine ring” (1995).
Converted amounts (≈) assume the structure as drawn.

Legend:
Candida tropicalis [1] = experiment: Evaluation of In vitro antifungal activity against Candida tropicalis 50 by broth macro dilution method; type: functional
Summary of the method: (§1)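 Yeast MIC and MFC by broth macrodilution per NCCLS M27-P in RPMI-1640 buffered with 0.165 M MOPS. Fluconazole in sterile water, other drugs in DMSO. C. parapsilosis ATCC 22019 is the reference strain in each run. MIC is the lowest concentration with turbidity ≤ the 80% inhibition standard. For MFC, 0.04 mL from clear tubes is plated on Sabouraud agar; MFC is the lowest concentration giving ≤1 colony.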

Candida tropicalis [2] = experiment: In vitro evaluation of minimum inhibitory concentration against Candida tropicalis 2.11; type: functional
Summary of the method: (§2)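 Stocks are 800 μg/mL in 50% ethanol. Each plate gets 10 μL of inoculum at 10^5 cfu/mL. Incubation at 25 °C, 48 h for yeasts and 120 h for dermatophytes and molds. Organisms are ATCC strains or clinical isolates.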

Cryptococcus neoformans [3] = experiment: Evaluation of In vitro antifungal activity against Cryptococcus neoformans 74 by broth macro dilution method; type: functional; summary of the method: as §1
Cryptococcus neoformans [4] = experiment: Evaluation of In vitro antifungal activity against Cryptococcus neoformans 87 by broth macro dilution method; type: functional; summary of the method: as §1
Mus musculus [5] = experiment: In vivo evaluation of % survival rate after peroral administration on 3rd day at dose 0.5 mg/kg(as a water solution in (hydroxypropyl -beta-cyclodextrin)); type: functional; conditions: route oral
Summary of the method: (§3)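 Groups of 10 male mice were infected iv with 0.2 mL of C. albicans at (2-8) × 10^7 cfu/mL. Oral doses were given at 1, 4 and 24 h post-infection. Vehicle-only controls were included, with at least 90% control mortality by day 3. Percent survival was recorded on days 3, 5, 7 and 9.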

Mus musculus [6] = experiment: In vivo evaluation of % survival rate after peroral administration on 5th day at dose 0.5 mg/kg(as a water solution in (hydroxypropyl -beta-cyclodextrin)); type: functional; conditions: route oral; summary of the method: as §3
Mus musculus [7] = experiment: In vivo evaluation of % survival rate after peroral administration on 7th day at dose 0.5 mg/kg; type: functional; conditions: route oral, 0.5 mg/kg
Mus musculus [8] = experiment: In vivo evaluation of % survival rate after peroral administration on 7th day at dose 0.5 mg/kg(as a water solution in (hydroxypropyl -beta-cyclodextrin)); type: functional; conditions: route oral; summary of the method: as §3
Mus sp. [9] = experiment: In vivo evaluation of % survival rate after peroral administration on 9th day at dose 0.5 mg/kg; type: functional; conditions: route oral, 0.5 mg/kg
Mus musculus [10] = experiment: In vivo evaluation of % survival rate after peroral administration on 9th day at dose 0.5 mg/kg(as a water solution in (hydroxypropyl -beta-cyclodextrin)); type: functional; conditions: route oral; summary of the method: as §3
Mus sp. [11] = experiment: In vivo evaluation of % survival rate after peroral administration on 9th day at dose 1 mg/kg; type: functional; conditions: route oral, 1 mg/kg
Microsporum canis = experiment: In vitro evaluation of minimum inhibitory concentration against Microsporum canis 47; type: functional; summary of the method: as §2
Rattus norvegicus [12] = experiment: In vivo evaluation of antifungal activity against vaginal candidosis in rat at dose 0.1 mg/kg on 10th day; type: functional
Summary of the method: (§4)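 Groups of 10 female Wistar rats given estradiol 25 mg/kg sc on day -5, then vaginally inoculated with C. albicans on day 0. Infection is confirmed by culture of day-3 swabs. Compound is dosed orally once daily on days 3–5; controls get vehicle. Cure is scored by culture of vaginal swabs taken on days 10 and 15.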

Rattus norvegicus [13] = experiment: In vivo evaluation of antifungal activity against vaginal candidosis in rat at dose 0.1 mg/kg on 15th day; type: functional; summary of the method: as §4
Rattus norvegicus [14] = experiment: In vivo evaluation of antifungal activity against vaginal candidosis in rat at dose 0.25 mg/kg on 10th day; type: functional
Summary of the method: (§5)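 Groups of 10 female Wistar rats given estradiol 25 mg/kg sc on day -5, infected intravaginally with C. albicans by sterile swab on day 0; infection confirmed on day 3 by swab culture (TSB, then Sabouraud agar). Oral dosing once daily on days 3, 4, 5; vehicle controls. Vaginal swabs cultured on days 10 and 15; read-out % cured (culture-negative).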

Nakaseomyces glabratus [15] = experiment: Evaluation of In vitro antifungal activity against Torulopsis glabrata 78 by broth macro dilution method; type: functional; summary of the method: as §1
Nakaseomyces glabratus [16] = experiment: In vitro evaluation of minimum inhibitory concentration against Torulopsis glabrata 78; type: functional; summary of the method: as §2
Trichophyton benhamiae = experiment: In vitro evaluation of minimum inhibitory concentration against Trichophyton mentagrophytes 23; type: functional, Arthroderma benhamiae; summary of the method: as §2
Trichophyton rubrum = experiment: IIn vitro evaluation of minimum inhibitory concentration against Trichophyton rubrum 90; type: functional; summary of the method: as §2
Rhodotorula mucilaginosa = experiment: In vitro evaluation of minimum inhibitory concentration against Rhodotorula rubra 16; type: functional; summary of the method: as §2
Kluyveromyces marxianus = experiment: In vitro evaluation of minimum inhibitory concentration against Candida pseudotropicalis 13; type: functional; summary of the method: as §2
Pichia kudriavzevii = experiment: Evaluation of In vitro antifungal activity against Candida krusei C64 by broth macro dilution method; type: functional; summary of the method: as §1
Candida parapsilosis [17] = experiment: Evaluation of In vitro antifungal activity against Candida parapsilosis 2.07 by broth macro dilution method; type: functional; conditions: Lodderomyces parapsilosis; summary of the method: as §1
Candida parapsilosis [18] = experiment: Evaluation of In vitro antifungal activity against Candida parapsilosis ATCC 141095 by broth macro dilution method; type: functional; conditions: Lodderomyces parapsilosis; summary of the method: as §1
Aspergillus flavus = experiment: In vitro evaluation of minimum inhibitory concentration against Aspergillus flavus 19; type: functional; summary of the method: as §2
Candida albicans [19] = experiment: Evaluation of In vitro antifungal activity against Candida albicans C56 by broth macro dilution method; type: functional; summary of the method: as §1
Rattus norvegicus [20] = experiment: In vivo evaluation of antifungal activity against vaginal candidosis in rat at dose 0.25 mg/kg on 15th day; type: functional; summary of the method: as §5
Candida albicans [21] = experiment: Evaluation of In vitro antifungal activity against Candida albicans 60 by broth macro dilution method

In the case of `C[C@H]1N(C(=O)c2ccc(C(F)(F)F)cc2)CCO[C@@]1(Cn1cncn1)c1ccc(F)cc1F` (stereo in doubt; (-)-41), the MFC (Candida tropicalis [1]) is reported as greater than 64 µg/mL, the MIC (Candida tropicalis [1]) is reported as 16 µg/mL (≈ 34.3 µM) and the MIC (Candida tropicalis [2]) is reported as 40 µg/mL (≈ 85.8 µM). The MFC (Cryptococcus neoformans [3]) was 0.25 µg/mL (≈ 0.536 µM), the MIC (Cryptococcus neoformans [3]) was 0.125 µg/mL (≈ 0.268 µM) and the MFC (Cryptococcus neoformans [4]) was greater than 64 µg/mL. For the same compound, the MIC (Cryptococcus neoformans [4]) was 2 µg/mL (≈ 4.29 µM), the survival at 0.5 mg/kg (Mus musculus [5]) was 100% and the survival at 0.5 mg/kg (Mus musculus [6]) was 100%. The Survival (Mus musculus [7]) was 70%, the survival at 0.5 mg/kg (Mus musculus [8]) was 60% and the Survival (Mus sp. [9]) was 40%. For the same compound, the survival at 0.5 mg/kg (Mus musculus [10]) was 30%, the Survival (Mus sp. [11]) was 70% and the MIC (Microsporum canis) was 20 µg/mL (≈ 42.9 µM). It also gave a Cure rate (Rattus norvegicus [12]) of 10%, a Cure rate (Rattus norvegicus [13]) of 20% and a Cure rate (Rattus norvegicus [14]) of 40%. It also gave an MFC (Nakaseomyces glabratus [15]) greater than 64 µg/mL, an MIC (Nakaseomyces glabratus [15]) of 16 µg/mL (≈ 34.3 µM) and an MIC (Nakaseomyces glabratus [16]) of 10 µg/mL (≈ 21.4 µM). It also gave an MIC (Trichophyton benhamiae) of 40 µg/mL (≈ 85.8 µM), an MIC (Trichophyton rubrum) of 10 µg/mL (≈ 21.4 µM) and an MIC (Rhodotorula mucilaginosa) of 5 µg/mL (≈ 10.7 µM). The MIC (Kluyveromyces marxianus) was 40 µg/mL (≈ 85.8 µM), the MFC (Pichia kudriavzevii) was greater than 64 µg/mL and the MIC (Pichia kudriavzevii) was 32 µg/mL (≈ 68.6 µM). For the same compound, the MFC (Candida parapsilosis [17]) was greater than 64 µg/mL, the MIC (Candida parapsilosis [17]) was 1 µg/mL (≈ 2.14 µM) and the MFC (Candida parapsilosis [18]) was greater than 64 µg/mL. It also gave an MIC (Candida parapsilosis [18]) of 32 µg/mL (≈ 68.6 µM), an MIC (Aspergillus flavus) of 40 µg/mL (≈ 85.8 µM) and an MFC (Candida albicans [19]) greater than 64 µg/mL. For the same compound, the MIC (Candida albicans [19]) was 0.125 µg/mL (≈ 0.268 µM), the Cure rate (Rattus norvegicus [20]) was 60% and the MFC (Candida albicans [21]) was greater than 64 µg/mL.
